In the library only some 1.5% were active in any assay of this set; here they are far more common.
NR2E3 ag-1 = activates human NR2E3 receptor; Q9Y5X4; CHO-S Gal4-NCOR/VP16-NR2E3 two-hybrid, luciferase; inhibition of corepressor binding, % at 3.98 µM; 0.35% of 360,000 active; AID 602229;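 active = inhibition above the mean of all tested compounds plus 3 SD, cut at about 70% in these data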;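 note: 0% = DMSO with NR2E3 transfected cells and 100% = cells lacking NR2E3 construct; higher means lower luciferase signal from less NR2E3 corepressor binding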
NR2E3 ag-2 = activates human photoreceptor nuclear receptor NR2E3; GST-NR2E3/biotin-RetCOR TR-FRET, 1536-well; inhibition of corepressor binding, % at 4.78 µM; 0.12% of 320,000 active;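 active = percent inhibition above the cutoff of mean plus 3 SD of all tested compounds, set per screening campaign, cut at about 20% in these data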;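 note: 0% = DMSO wells and 100% = biotin wells as full block of FRET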
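Assay system: NR2E3–RetCOR corepressor complex. Quantity: 1.35 nM GST-NR2E3. Buffer or medium: pH 7.5 Tris-based buffer. Reagent: biotinylated RetCOR corepressor at 7 nM final. Schedule: 5 h at 4 °C. Detection: TR-FRET, emission read at 617 and 671 nm. Replicates: one well per compound, singlicate testing.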
Jurkat NFkB inh = inhibitors of the PMA/ionomycin-induced NF-kB reporter in Jurkat cells; 0.53% of 330,000 active; PMA/ionomycin-induced NF-kB luciferase reporter, luminescence; inhibition, % at 4 µM; in the data active = inhibition above about 50%
697 NFkB inh = lowers PMA/ionomycin-induced NF-kB signal in 697 B cells; 697 B-cell NF-kB luciferase reporter, 16 h; inhibition, % at 4 µM; 0.33% of 330,000 active; AID 435022; in the data active = inhibition above about 35%
GASC-1 inh = inhibitors of human GASC-1 (JMJD2C) demethylase. GST-JMJD2C(1-420) H3K9me3 demethylation, DELFIA europium. inhibition, % at 2.35 µM. 0.069% of 330,000 active. AID 2099;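 active = more than half of a compound's replicate wells show inhibition beyond 50%, single wells judged on their own value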;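 note: signal counts dimethyl H3K9 product captured on neutravidin plate; 0% = median of DMSO wells and 100% = 0.3 times that DMSO median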
GalR3 antag = human GalR3 antagonism; O60755; HEK293 GalR3-CNG cAMP membrane potential fluorescence; galR3 body fused to GalR1 C-terminus; inhibition, % at 3 µM; 0.44% of 360,000 active;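 active = inhibition above the screen-wide average plus 3 SD, cut at about 13% in these data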;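 note: forskolin and galanin both at EC90 stimulate the cells; cAMP rise reported by CNG channel membrane potential dye signal; 0% = forskolin plus galanin with DMSO and 100% = forskolin alone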
Target sequence (O60755 1-299 limits assumed): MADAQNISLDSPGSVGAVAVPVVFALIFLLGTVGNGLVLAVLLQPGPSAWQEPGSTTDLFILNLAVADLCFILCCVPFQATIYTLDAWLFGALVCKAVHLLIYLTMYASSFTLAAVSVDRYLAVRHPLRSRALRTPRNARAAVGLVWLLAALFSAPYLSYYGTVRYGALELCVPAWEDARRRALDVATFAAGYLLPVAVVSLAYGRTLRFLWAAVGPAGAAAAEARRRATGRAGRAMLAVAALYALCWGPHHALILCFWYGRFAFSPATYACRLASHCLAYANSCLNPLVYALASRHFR
GalR3 conf = GalR3 (human) antagonism, confirmation; shares compounds with GalR3 antag; HEK293 GalR3 CNG cAMP biosensor, membrane potential fluorescence; galR3 fused to GalR1 carboxy tail; challenged with forskolin and galanin at EC90; inhibition, % at 3 µM; 59% of 1,600 active; AID 652245;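 active = inhibition above the primary screen's cutoff, the mean inhibition of all screened compounds plus 3 SD, cut at about 13% in these data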;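 note: 0% = forskolin plus galanin and 100% = forskolin alone with DMSO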
HEK-CNG parental = counter-screen for GalR3 antagonists: nonspecific agonists in parental HEK-CNG cells | shares compounds with GalR3 antag | HEK293-CNG parental cells, cAMP membrane potential fluorescence; normalised: DMSO wells 0%, forskolin wells 100% | activation, % at 3 µM | 10% of 1,600 active; in the data active = activation above about 1.3%
* = called active by the depositor.

What do the screens show for `Cc1nc(CSc2nnc3scc(-c4ccc(Cl)cc4)n23)cs1`?
NR2E3 ag-1: -4; NR2E3 ag-2: 5; Jurkat NFkB inh: 7; 697 NFkB inh: -2; GalR3 antag: -2

Results for Cc1cc(=S)c2cccc(C)c2[nH]1 ?
NR2E3 ag-2: 12; Jurkat NFkB inh: 3; 697 NFkB inh: 3; GASC-1 inh: 32; GalR3 antag: 21*; GalR3 conf: 30*; HEK-CNG parental: 0

How did CCS(=O)(=O)c1ccc(O)c(NC(=O)/C=C/c2ccccc2)c1 do in these assays?
NR2E3 ag-1: -49; NR2E3 ag-2: 2; Jurkat NFkB inh: 5; 697 NFkB inh: -3; GASC-1 inh: 3; GalR3 antag: 13*; GalR3 conf: 0; HEK-CNG parental: 0

How did O=C(COc1cccc2ccccc12)Nc1cc(Cl)ccc1C(=O)O do in these assays?
NR2E3 ag-1: 45; NR2E3 ag-2: 2; Jurkat NFkB inh: 15; 697 NFkB inh: 20; GASC-1 inh: -35; GalR3 antag: 0

How did COc1ccc(N2C(=O)c3ccccc3NC2c2ccc(OC)c(Cn3cc([N+](=O)[O-])cn3)c2)cc1 (configuration not stated) do in these assays?
NR2E3 ag-1: -127; NR2E3 ag-2: 0; Jurkat NFkB inh: -50; 697 NFkB inh: -37; GASC-1 inh: -1; GalR3 antag: 59*; GalR3 conf: 24*; HEK-CNG parental: 0

What do the screens show for `COc1cc(CCC(=O)OCC(=O)Nc2sccc2C(N)=O)cc(OC)c1OC`?
NR2E3 ag-1: -20; Jurkat NFkB inh: 13; 697 NFkB inh: -15; GalR3 antag: 93*; GalR3 conf: 102*; HEK-CNG parental: -1

What do the screens show for `CCN(CC)c1ccc(/C=N/NC(=S)NCc2ccccc2)c(O)c1`?
NR2E3 ag-1: 13; NR2E3 ag-2: 8; Jurkat NFkB inh: 8; 697 NFkB inh: -4; GASC-1 inh: -7; GalR3 antag: 13*; GalR3 conf: 25*; HEK-CNG parental: -2

Results for Cc1ccc(NC(=O)CSc2nn(-c3ccccc3)c(=S)s2)cc1S(=O)(=O)N(C)C ?
NR2E3 ag-1: -18; NR2E3 ag-2: -4; Jurkat NFkB inh: 13; 697 NFkB inh: -48; GASC-1 inh: -12; GalR3 antag: 72*; GalR3 conf: 93*; HEK-CNG parental: 0

What do the screens show for `Cc1ccc(C(=O)C2=C(O)C(=O)N(CCN3CCOCC3)C2c2ccccn2)o1` (configuration not stated)?
Jurkat NFkB inh: 10; 697 NFkB inh: 15; GASC-1 inh: -29

What do the screens show for `CC(=O)N1CCC(C(=O)N2c3ccccc3N=C(c3ccc4c(c3)OCO4)C2C(=O)NCc2ccccc2)CC1` (configuration not stated)?
GalR3 antag: -1

What do the screens show for `Cn1c(SCC(=O)Nc2nccs2)nnc1-c1ccccn1`?
NR2E3 ag-1: -32; NR2E3 ag-2: 4; Jurkat NFkB inh: 7; 697 NFkB inh: 7; GASC-1 inh: -1; GalR3 antag: -2

What do the screens show for `O=C(NC(Cc1ccccc1)C(=O)O)/C(=C/c1ccccc1)NC(=O)c1ccco1` (configuration not stated)?
NR2E3 ag-1: -13; NR2E3 ag-2: 2; Jurkat NFkB inh: -9; 697 NFkB inh: -10; GASC-1 inh: 4; GalR3 antag: 16*; GalR3 conf: 8; HEK-CNG parental: 0

Results for Cc1cc(C)c(C(=O)CN2C(=O)NC3(CCC(C)CC3)C2=O)cc1C (configuration not stated) ?
NR2E3 ag-1: -28; NR2E3 ag-2: 1; Jurkat NFkB inh: -2; 697 NFkB inh: 0; GASC-1 inh: -2; GalR3 antag: -7

What do the screens show for `Cc1cc(Br)cn2c(Cc3ccccc3C(F)(F)F)c(-c3ccco3)nc12`?
GalR3 antag: 18*; GalR3 conf: 45*; HEK-CNG parental: 1

What do the screens show for `O=C1C(C=NC2CC2)=C(O)c2ccccc21`?
NR2E3 ag-1: -46; NR2E3 ag-2: -2; Jurkat NFkB inh: -4; 697 NFkB inh: -15; GASC-1 inh: 6; GalR3 antag: 14*; GalR3 conf: 4; HEK-CNG parental: 0

Results for CC(C)[C@H](NC(=O)c1c(F)cccc1F)C(=O)N1CCN(c2ccc(F)cc2)CC1 ?
NR2E3 ag-1: -9; NR2E3 ag-2: 2; Jurkat NFkB inh: -2; 697 NFkB inh: -6; GASC-1 inh: -10; GalR3 antag: 13*; GalR3 conf: 4; HEK-CNG parental: 0

What do the screens show for `O=C(NC1CCN(Cc2ccccc2)CC1)c1cn(-c2ccccc2)nc1-c1cccnc1`?
NR2E3 ag-1: -7; NR2E3 ag-2: 0; Jurkat NFkB inh: 17; 697 NFkB inh: -10; GASC-1 inh: -5; GalR3 antag: -6

How did COC(=O)CNC(=O)CN1c2cccc3cccc(c23)S1(=O)=O do in these assays?
NR2E3 ag-1: -4; NR2E3 ag-2: 4; Jurkat NFkB inh: -7; 697 NFkB inh: -7; GASC-1 inh: 2; GalR3 antag: 13*; GalR3 conf: 0; HEK-CNG parental: 0

What do the screens show for `COC(=O)C1=C(C)NC2=C(C(=O)CCC2)C1c1cn(Cc2ccc(Cl)cc2Cl)nc1-c1ccccc1` (configuration not stated)?
NR2E3 ag-1: -13; NR2E3 ag-2: -1; Jurkat NFkB inh: 13; 697 NFkB inh: 28; GASC-1 inh: 1; GalR3 antag: 37*; GalR3 conf: 50*; HEK-CNG parental: 0

How did COc1ccccc1CNC(=O)[C@H](C)NC(=O)[C@@H]1Cc2ccccc2CN1 do in these assays?
NR2E3 ag-1: 15; NR2E3 ag-2: 1; Jurkat NFkB inh: 6; 697 NFkB inh: 12; GASC-1 inh: -10; GalR3 antag: 9

How did COc1ccc2c(c1O)Cc1ccccc1C2=O do in these assays?
NR2E3 ag-1: -3; NR2E3 ag-2: -4; Jurkat NFkB inh: -11; 697 NFkB inh: -13; GASC-1 inh: -7

What do the screens show for `CCN(CC)S(=O)(=O)c1ccc(C(=O)NCCN(C)C)cc1`?
NR2E3 ag-1: -2; NR2E3 ag-2: 0; Jurkat NFkB inh: 4; 697 NFkB inh: 2; GASC-1 inh: 3; GalR3 antag: 20*; GalR3 conf: 4; HEK-CNG parental: 0

Source: PubChem
